Tests used:
Mus musculus [1] = assay: Antiinflammatory activity in NIH mouse assessed as inhibition of TPA-induced mouse ear edema measured per ear administered to right ear relative to untreated control; assay type: functional, organism-based
In short: (§1)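 Male NIH mice, groups of 5-8, anaesthetized with Sedaphorte. Right ear got TPA 2.5 μg in 10 μL EtOH, split across both faces; left ear got EtOH only. 10 min later, test compound at 0.1 to 1.0 μmol in 20 μL Me₂CO-CH₂Cl₂ (1:1) was applied to the right ear; controls got vehicle only. Sacrificed at 4 h; a 7 mm plug was taken from each ear.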

Mus musculus [2] = assay: Antiinflammatory activity in NIH mouse assessed as inhibition of TPA-induced mouse ear edema at 1 umol/ear administered to right ear relative to untreated control; assay type: functional; in short: as §1

CCCCCCCCCCCC(=O)O[C@H]1[C@@H](O[C@]2(COC(C)=O)O[C@H](CO)[C@@H](O)[C@@H]2OC(=O)C(C)C)O[C@H](CO)[C@@H](O)[C@@H]1OC(=O)C(C)C
IC50 (Mus musculus [1]): 0.26 µmol/ear

CCCCCCCCCCCC(=O)O[C@H]1[C@@H](O[C@]2(CO)O[C@H](CO)[C@@H](O)[C@@H]2OC(=O)C(C)C)O[C@H](CO)[C@@H](O)[C@@H]1OC(=O)C(C)C
IC50 (Mus musculus [1]): 0.35 µmol/ear

CCCCCCCCCCCC(=O)O[C@H]1[C@@H](O[C@]2(COC(C)=O)O[C@H](CO)[C@@H](O)[C@@H]2O)O[C@H](CO)[C@@H](O)[C@@H]1OC(=O)C(C)C
IC50 (Mus musculus [1]): 0.34 µmol/ear

CC(=O)O[C@H](C[C@H]1C(C)=CC[C@H]2C(C)(C)CCC[C@]12C)/C(C)=C/CO
inhibition (INH) (Mus musculus [2]): 25.4%

CCCCCCCCCCCC(=O)O[C@H]1[C@@H](O[C@]2(CO)O[C@H](CO)[C@@H](O)[C@@H]2O)O[C@H](CO)[C@@H](O)[C@@H]1OC(=O)C(C)C
IC50 (Mus musculus [1]): 0.24 µmol/ear

C=C1[C@H](OC(C)=O)C[C@H]2C(C)(C)CCC[C@]2(C)[C@H]1C[C@@H](OC(C)=O)/C(C)=C/COC(C)=O
inhibition (INH) (Mus musculus [2]): 29.4%

CC1=CC[C@H]2C(C)(C)CCC[C@]2(C)[C@H]1C[C@@H](O)/C(C)=C/CO [PHYSACOZTOMATIN]
inhibition (INH) (Mus musculus [2]): 65.8% | IC50 (Mus musculus [1]): 0.49 µmol/ear

C=C1[C@H](O)C[C@H]2C(C)(C)CCC[C@]2(C)[C@H]1C[C@@H](O)/C(C)=C/CO [PHYSORDIN]
inhibition (INH) (Mus musculus [2]): 64.3% | IC50 (Mus musculus [1]): 0.63 µmol/ear

Source: ChEMBL document CHEMBL1177746, “Labdanes and sucrose esters from Physalis sordida” (J Nat Prod, 2010)
